# Results as given in ChEMBL document CHEMBL4184225, “Discovery of selective 2,4-diaminoquinazoline toll-like receptor 7 (TLR 7) agonists” (Bioorg Med Chem Lett, 2018).
# Experiments:
# Cytochrome P450 3A4 = Cytochrome P450 3A4 (Homo sapiens, UniProt P08684); assay: Inhibition of CYP3A4 (unknown origin); type: ADME
# Cytochrome P450 2C8 = target: T1, Cytochrome P450 2C8 (Homo sapiens, UniProt P10632); assay: Inhibition of CYP2C8 (unknown origin); type: ADME
# T1 sequence (P10632 whole entry): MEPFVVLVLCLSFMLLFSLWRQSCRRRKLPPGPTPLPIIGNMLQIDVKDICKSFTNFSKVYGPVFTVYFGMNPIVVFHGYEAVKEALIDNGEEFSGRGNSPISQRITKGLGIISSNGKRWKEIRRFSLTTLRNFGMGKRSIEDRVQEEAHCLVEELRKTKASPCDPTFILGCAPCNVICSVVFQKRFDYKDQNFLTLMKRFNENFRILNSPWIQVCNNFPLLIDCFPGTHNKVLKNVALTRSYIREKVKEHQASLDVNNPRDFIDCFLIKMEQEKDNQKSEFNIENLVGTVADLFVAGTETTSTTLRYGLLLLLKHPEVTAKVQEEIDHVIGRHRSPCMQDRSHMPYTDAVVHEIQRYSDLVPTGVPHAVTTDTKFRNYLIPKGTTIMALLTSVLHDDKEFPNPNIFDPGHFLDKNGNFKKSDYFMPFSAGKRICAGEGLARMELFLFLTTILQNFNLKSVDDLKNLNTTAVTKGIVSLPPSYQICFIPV
# Cytochrome P450 2C9 = Cytochrome P450 2C9 (Homo sapiens, UniProt P11712); assay: Inhibition of CYP2C9 (unknown origin); type: ADME
# Cytochrome P450 2D6 = Cytochrome P450 2D6 (Homo sapiens, UniProt P10635); assay: Inhibition of CYP2D6 (unknown origin); type: ADME
# [1] = target: T2, Toll-like receptor 7 (Homo sapiens) (UniProt Q9NYK1); assay: Agonist activity at human TLR7 expressed in HEK293 cells assessed as induction of receptor activation incubated for 6 hrs by NF-kappaB-luciferase reporter gene assay; type: cell-based
# T2 sequence (whole entry): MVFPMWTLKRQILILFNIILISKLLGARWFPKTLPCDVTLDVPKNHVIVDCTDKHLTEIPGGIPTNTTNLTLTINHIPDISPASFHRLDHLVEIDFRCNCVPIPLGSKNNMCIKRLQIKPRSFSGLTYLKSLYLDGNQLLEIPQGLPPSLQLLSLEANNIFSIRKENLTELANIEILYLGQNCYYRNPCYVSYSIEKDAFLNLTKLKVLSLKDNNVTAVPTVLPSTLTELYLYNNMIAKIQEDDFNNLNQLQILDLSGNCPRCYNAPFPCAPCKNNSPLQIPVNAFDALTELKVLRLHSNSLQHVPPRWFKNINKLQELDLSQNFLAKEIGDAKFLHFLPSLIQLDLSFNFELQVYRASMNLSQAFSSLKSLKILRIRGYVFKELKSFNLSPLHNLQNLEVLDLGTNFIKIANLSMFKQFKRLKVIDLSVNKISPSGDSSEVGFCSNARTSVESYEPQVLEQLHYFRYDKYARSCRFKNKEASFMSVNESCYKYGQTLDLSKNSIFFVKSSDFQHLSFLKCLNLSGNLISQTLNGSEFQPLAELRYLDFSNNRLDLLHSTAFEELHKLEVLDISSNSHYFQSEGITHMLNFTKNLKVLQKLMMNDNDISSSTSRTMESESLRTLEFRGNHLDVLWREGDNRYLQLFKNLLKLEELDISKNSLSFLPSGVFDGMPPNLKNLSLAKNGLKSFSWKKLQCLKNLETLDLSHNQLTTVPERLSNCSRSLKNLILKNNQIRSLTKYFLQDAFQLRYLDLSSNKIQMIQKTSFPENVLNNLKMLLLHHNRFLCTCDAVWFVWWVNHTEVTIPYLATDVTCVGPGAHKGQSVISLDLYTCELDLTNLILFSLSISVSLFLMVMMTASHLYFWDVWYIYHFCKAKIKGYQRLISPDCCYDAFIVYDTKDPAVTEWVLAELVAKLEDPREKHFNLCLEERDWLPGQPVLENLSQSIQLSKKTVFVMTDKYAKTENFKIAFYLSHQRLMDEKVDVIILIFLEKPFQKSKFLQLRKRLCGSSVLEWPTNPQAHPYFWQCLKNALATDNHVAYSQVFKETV
# Summary of the method: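 HEK293 cells transiently transfected overnight with CMV-TLR7 (wild type or dLRR2 mutant) plus NFκB-luc plasmids. Seeded at 1.67 x 10^5 cells/mL onto compound in 4% DMSO (stock), 6 h at 37°C, 5% CO2, luciferase readout. Quadruplicate dose-response. LEC is the concentration giving an effect at least two-fold above assay SD. Values averaged over independent experiments where repeated.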
# Homo sapiens = organism: Homo sapiens; assay: Selectivity index, ratio of MEC for agonist activity at human TLR8 expressed in HEK293 cells to MEC for agonist activity at human TLR7 expressed in HEK293 cells as; type: cell-based
# Summary of the method: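 Ratio of TLR8 to TLR7 LEC from HEK293 NFκB-luciferase reporter assays. Cells were transiently transfected with TLR7 or TLR8 construct plus NFκB-luc and treated with compound for 6 h at 37°C. LEC is the lowest concentration with signal at least two-fold above the assay SD, from quadruplicate dose-response curves.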
# Cytochrome P450 1A2 = target: T3, Cytochrome P450 1A2 (Homo sapiens, UniProt P05177); assay: Inhibition of CYP1A2 (unknown origin); type: ADME
# T3 sequence (P05177 whole entry): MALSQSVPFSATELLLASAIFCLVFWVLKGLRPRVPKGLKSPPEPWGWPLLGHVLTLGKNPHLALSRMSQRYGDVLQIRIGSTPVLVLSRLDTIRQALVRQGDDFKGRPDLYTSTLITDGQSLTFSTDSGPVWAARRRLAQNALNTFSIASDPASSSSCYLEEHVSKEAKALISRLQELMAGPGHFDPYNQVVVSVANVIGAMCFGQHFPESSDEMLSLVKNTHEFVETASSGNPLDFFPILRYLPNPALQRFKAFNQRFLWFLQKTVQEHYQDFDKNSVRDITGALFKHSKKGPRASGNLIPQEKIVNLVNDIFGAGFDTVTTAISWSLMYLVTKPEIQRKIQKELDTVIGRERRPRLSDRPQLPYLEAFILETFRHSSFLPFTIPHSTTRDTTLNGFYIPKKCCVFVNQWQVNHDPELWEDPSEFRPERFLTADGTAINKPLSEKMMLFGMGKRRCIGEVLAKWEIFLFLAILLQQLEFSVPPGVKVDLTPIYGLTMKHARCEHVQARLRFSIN
# [2] = Cmax in Sprague-Dawley rat plasma at 10 mg/kg, po; type: ADME, organism-based; parameters: dose 10 mg/kg, route oral
# Summary of the method: (§1)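 Healthy male Sprague-Dawley rats given a single oral dose of 10 mg/kg. Portal vein plasma, systemic plasma and liver sampled. Cmax and Tmax determined, and AUC over 0–last. Liver/plasma ratio calculated from AUC(0-last).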
# [3] = AUClast in Sprague-Dawley rat portal vein at 10 mg/kg, po; type: ADME, organism-based; parameters: dose 10 mg/kg, time 0 - last, route oral; summary of the method: as §1
# [4] = Ratio of AUClast in liver to AUClast in plasma of Sprague-Dawley rat at 10 mg/kg, po; type: ADME, organism-based; conditions: liver and plasma; summary of the method: as §1
# [5] = AUClast in Sprague-Dawley rat liver at 10 mg/kg, po; type: ADME, organism-based; conditions: in vivo; summary of the method: as §1
# [6] = Metabolic stability in rat liver microsomes assessed as drug metabolism after 15 mins at 1 uM
# [7] = AUClast in Sprague-Dawley rat plasma at 10 mg/kg, po; type: ADME, organism-based; parameters: dose 10 mg/kg, time 0 - last, route oral; summary of the method: as §1
# Cytochrome P450 2C9, sequence (P11712 whole entry): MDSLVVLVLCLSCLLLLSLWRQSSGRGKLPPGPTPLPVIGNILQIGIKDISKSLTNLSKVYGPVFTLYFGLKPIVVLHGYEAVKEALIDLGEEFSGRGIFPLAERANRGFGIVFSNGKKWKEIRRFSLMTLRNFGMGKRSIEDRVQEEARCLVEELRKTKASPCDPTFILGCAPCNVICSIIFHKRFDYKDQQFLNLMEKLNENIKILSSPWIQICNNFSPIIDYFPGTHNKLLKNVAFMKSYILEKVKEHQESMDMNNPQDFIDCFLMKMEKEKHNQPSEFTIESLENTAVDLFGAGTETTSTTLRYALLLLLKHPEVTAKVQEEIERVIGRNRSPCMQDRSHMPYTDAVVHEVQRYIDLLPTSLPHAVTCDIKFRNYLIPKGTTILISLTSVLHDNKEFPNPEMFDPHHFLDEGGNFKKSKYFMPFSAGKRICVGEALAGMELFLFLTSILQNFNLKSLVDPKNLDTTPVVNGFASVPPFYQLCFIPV
# Cytochrome P450 2D6, sequence (P10635 whole entry): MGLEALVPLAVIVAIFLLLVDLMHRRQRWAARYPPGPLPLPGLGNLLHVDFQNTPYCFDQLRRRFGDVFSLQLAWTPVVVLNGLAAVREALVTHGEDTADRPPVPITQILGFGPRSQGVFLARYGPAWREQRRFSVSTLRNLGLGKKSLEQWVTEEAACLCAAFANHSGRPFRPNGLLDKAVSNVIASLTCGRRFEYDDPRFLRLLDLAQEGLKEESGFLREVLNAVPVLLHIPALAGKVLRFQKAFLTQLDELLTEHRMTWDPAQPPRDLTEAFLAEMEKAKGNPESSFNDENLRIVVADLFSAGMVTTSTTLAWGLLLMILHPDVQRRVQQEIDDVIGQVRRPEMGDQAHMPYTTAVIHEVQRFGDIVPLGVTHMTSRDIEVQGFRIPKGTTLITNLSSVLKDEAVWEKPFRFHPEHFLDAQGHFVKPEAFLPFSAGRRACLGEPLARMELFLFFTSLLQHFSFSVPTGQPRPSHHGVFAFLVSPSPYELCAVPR
# Cytochrome P450 3A4, sequence (P08684 whole entry): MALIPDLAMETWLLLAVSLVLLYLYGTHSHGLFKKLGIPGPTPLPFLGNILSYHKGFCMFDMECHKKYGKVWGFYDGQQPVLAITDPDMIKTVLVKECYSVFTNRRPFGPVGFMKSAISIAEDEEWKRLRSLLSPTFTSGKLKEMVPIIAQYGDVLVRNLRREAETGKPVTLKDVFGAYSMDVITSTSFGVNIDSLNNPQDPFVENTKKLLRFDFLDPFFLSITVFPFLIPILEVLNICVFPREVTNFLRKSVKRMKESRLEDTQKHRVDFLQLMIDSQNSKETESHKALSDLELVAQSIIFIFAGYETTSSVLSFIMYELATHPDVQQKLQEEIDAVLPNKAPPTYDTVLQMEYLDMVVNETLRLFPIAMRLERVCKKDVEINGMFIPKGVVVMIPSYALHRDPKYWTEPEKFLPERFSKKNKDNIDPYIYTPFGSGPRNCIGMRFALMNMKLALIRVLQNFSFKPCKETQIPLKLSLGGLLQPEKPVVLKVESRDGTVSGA
SMILES,IC50 (Cytochrome P450 3A4) [µM],IC50 (Cytochrome P450 2C8) [µM],IC50 (Cytochrome P450 2C9) [µM],IC50 (Cytochrome P450 2D6) [µM],MEC [1] [µM],Ratio (Homo sapiens),IC50 (Cytochrome P450 1A2) [µM],Cmax [2] [ng/mL],AUC(0-t) [3] [ng·h/mL],Kp [4],AUClast [5] [ng·h/g],"metabolised at 0.25 h, 1 µM [6] [%]",AUC(0-t) [7] [ng·h/mL]
CCCCNc1nc(N)nc2cccc(OCc3ccccc3OC)c12,> 10,> 10,> 10,> 10,0.27,90,2.9,–,–,–,–,–,–
CCCCNc1nc(N)nc2cccc(C(=O)N[C@H](C)c3ccccc3)c12,> 10,> 10,> 10,> 10,2.29,–,> 10,–,–,–,–,–,–
CCCCNc1nc(N)nc2cccc(C(=O)N(C)Cc3ccccc3)c12,8.5,> 10,> 10,5.6,0.53,–,> 10,9,621,30,1064,99,37
CCCCNc1nc(N)nc2ccccc12,–,–,–,–,0.17,–,–,33,1520,> 100,6450,95,56
CCCCNc1nc(N)nc2cccc(OCc3ccccn3)c12,> 10,> 10,> 10,> 10,0.49,–,1.3,–,–,–,–,–,–
CCCCNc1nc(N)nc2cccc(C(=O)NC(C)C)c12,> 10,> 10,> 10,> 10,2.05,–,> 10,–,–,–,–,–,–
CCCCNc1nc(N)nc2cccc(C(=O)N[C@@H](C)c3ccccc3)c12,> 10,> 10,> 10,> 10,0.09,> 250,> 10,87,902,36,15841,54,439
CCCCNc1nc(N)nc2cccc(C(=O)NCc3ccccc3)c12,> 10,> 10,> 10,6.6,0.06,–,> 10,–,–,–,–,–,–
CCCCNc1nc(N)nc2cccc(OCc3cccnc3)c12,6.7,> 10,> 10,> 10,0.03,–,0.9,–,–,–,–,–,–
CCCCNc1nc(N)nc2cccc(OCc3nccc(OC)c3OC)c12,9.9,> 10,> 10,> 10,0.03,–,4.1,–,–,–,–,–,–
CCCCNc1nc(N)nc2cccc(OCc3ccccc3)c12,–,> 10,> 10,5.7,0.16,10,0.3,–,–,–,–,–,–
CCCCNc1nc(N)nc2cccc(OCc3ccc(CO)cc3OC)c12,> 10,> 10,5,4.4,0.03,> 200,> 10,–,–,–,–,–,–
CCCCNc1nc(N)nc2cccc(C(=O)NC)c12,> 10,> 10,8,> 10,0.35,–,> 10,–,–,–,–,–,–
